pIC50: −log10 of the molar value. Activity calls are given as the source filed them. The rule behind the calls is not given here.
How the values were obtained:
[1] = target: T1, Serine/threonine-protein kinase Nek2 (Homo sapiens, UniProt P51955); assay: Inhibition of human recombinant Nek2 in presence of 50 uM ATP by ADP-Glo kinase assay
T1 sequence (P51955 whole entry): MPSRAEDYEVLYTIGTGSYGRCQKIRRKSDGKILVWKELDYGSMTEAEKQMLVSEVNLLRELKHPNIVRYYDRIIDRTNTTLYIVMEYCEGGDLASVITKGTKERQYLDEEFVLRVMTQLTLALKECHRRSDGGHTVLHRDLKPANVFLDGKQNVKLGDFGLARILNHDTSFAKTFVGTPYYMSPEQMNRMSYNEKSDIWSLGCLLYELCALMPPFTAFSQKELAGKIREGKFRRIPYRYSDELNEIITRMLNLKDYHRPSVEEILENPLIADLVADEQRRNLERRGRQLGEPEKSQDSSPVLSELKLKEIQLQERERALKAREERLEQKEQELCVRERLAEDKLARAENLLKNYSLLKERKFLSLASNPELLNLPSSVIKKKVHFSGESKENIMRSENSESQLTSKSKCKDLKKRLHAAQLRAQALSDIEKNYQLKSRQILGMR
Method in brief: (§1)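 Kinase activity was measured at 50 μM ATP using recombinant enzyme. A concentration-response curve was generated for each kinase, and IC50 was obtained by fitting the data.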

A549 [2] = assay: Antimigratory activity against human A549 cells at 50 to 100 uM by wound healing assay; format: functional, cell-based; details: dose 50-100 µM
Method in brief: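 A549 monolayers were scratched and treated. Migration was judged by imaging wound boundaries at the initial scratch (t = 0) and at 24 hr post-treatment, compared with vehicle control.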

MDA-MB-231 = assay: Cytotoxicity against human MDA-MB-231 cells assessed as inhibition of cell growth by MTT assay; format: functional, cell-based
Method in brief: (§2)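 Cell viability read by MTT assay across a range of concentrations. EC50 taken from the dose-response curve. See Supporting Information, Section III, for details not given here.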

[3] = target: Cyclin-dependent kinase 1 (Homo sapiens, UniProt P06493); assay: Inhibition of CDK1 (unknown origin); method in brief: as §1
Aurora kinase A = target: T2, Aurora kinase A (Homo sapiens, UniProt O14965); assay: Inhibition of Aurora A (unknown origin); method in brief: as §1
T2 sequence (O14965 whole entry): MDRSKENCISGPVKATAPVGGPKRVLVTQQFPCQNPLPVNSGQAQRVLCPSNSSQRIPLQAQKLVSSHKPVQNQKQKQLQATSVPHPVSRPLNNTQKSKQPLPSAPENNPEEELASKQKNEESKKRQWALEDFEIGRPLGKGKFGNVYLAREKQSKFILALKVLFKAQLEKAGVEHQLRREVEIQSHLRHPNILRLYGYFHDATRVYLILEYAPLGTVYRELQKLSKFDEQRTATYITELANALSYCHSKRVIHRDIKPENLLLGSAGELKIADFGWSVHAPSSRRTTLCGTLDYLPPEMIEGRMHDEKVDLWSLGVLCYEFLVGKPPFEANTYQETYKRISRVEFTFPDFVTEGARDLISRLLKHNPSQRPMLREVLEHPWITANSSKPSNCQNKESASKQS

[4] = target: T1, Serine/threonine-protein kinase Nek2; assay: Inhibition of human recombinant Nek2 in presence of 150 uM ATP by ADP-Glo kinase assay
Method in brief: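 Recombinant human Nek2 kinase activity assay run with ATP raised threefold, from the standard 50 μM to 150 μM. Inhibitor tested over a concentration series, and IC50 obtained by fitting the concentration-response curve.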

A549 [5] = assay: Inhibition of Akt phosphorylation at S473 residue in human A549 cells by Western blotting analysis; format: cell-based; details: dose 5-20 µM
Method in brief: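 A549 cells were treated for 24 h across several concentrations. Ser-473 phospho-Akt was detected by Western blot with GAPDH as the loading control. DMSO served as vehicle control and a reference Nek2 inhibitor as positive control.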

[6] = target: Serine/threonine-protein kinase Nek7 (Homo sapiens, UniProt Q8TDX7); assay: Inhibition of Nek7 (unknown origin); method in brief: as §1
[7] = target: Serine/threonine-protein kinase PLK1 (Homo sapiens, UniProt P53350); assay: Inhibition of Plk1 (unknown origin); method in brief: as §1
A549 [8] = assay: Cytotoxicity against human A549 cells assessed as inhibition of cell growth by MTT assay; format: functional, cell-based; method in brief: as §2

Sequence of Serine/threonine-protein kinase PLK1 (P53350 whole entry): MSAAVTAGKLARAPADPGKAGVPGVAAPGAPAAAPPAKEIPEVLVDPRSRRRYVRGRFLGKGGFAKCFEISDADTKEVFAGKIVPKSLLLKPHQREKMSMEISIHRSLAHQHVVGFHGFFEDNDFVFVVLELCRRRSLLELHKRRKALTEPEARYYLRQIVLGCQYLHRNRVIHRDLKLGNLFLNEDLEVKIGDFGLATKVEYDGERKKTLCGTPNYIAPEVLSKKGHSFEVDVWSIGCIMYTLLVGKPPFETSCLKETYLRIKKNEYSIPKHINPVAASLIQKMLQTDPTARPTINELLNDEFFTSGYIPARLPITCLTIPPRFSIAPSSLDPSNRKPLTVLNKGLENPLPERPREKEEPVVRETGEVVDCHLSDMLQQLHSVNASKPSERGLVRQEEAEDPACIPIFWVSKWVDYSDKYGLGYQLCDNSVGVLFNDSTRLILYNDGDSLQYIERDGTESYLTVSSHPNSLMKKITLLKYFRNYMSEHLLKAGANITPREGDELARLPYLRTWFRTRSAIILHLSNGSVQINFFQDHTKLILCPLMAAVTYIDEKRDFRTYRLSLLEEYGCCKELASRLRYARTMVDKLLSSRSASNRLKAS
Sequence of Cyclin-dependent kinase 1 (P06493 whole entry): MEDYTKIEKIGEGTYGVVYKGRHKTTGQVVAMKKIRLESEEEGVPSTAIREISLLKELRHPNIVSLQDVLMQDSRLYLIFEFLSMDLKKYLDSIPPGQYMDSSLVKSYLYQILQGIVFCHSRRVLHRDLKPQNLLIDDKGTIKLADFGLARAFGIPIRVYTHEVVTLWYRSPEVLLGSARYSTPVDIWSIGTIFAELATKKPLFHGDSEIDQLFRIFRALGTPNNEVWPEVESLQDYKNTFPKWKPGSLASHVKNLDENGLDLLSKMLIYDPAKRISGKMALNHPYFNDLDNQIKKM
Sequence of Serine/threonine-protein kinase Nek7 (Q8TDX7 whole entry): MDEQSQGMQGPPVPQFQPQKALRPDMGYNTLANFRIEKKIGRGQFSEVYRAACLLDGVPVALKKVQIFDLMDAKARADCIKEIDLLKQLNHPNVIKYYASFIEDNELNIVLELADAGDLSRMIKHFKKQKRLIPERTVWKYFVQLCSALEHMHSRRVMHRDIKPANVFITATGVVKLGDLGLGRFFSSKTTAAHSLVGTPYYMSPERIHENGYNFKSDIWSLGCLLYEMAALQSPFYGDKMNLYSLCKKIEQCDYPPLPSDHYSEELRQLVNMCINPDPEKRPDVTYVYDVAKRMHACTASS

| SMILES | pIC50 [1] | other results |
| --- | --- | --- |
| O=C1NC2(CCN(S(=O)(=O)Cc3ccccc3)CC2)N=C1c1ccc(Br)cc1 | 5.17 | – |
| O=C1NC2(CCN(S(=O)(=O)c3ccccc3)CC2)N=C1c1ccccc1 | 5.09 | – |
| O=C1NC2(CCN(S(=O)(=O)c3ccccc3)CC2)N=C1c1ccc(Cl)cc1 | 5.22 | – |
| CCOC(=O)c1ccc(S(=O)(=O)N2CCC3(CC2)N=C(c2ccc(Br)cc2)C(=O)N3)cc1 | 4.84 | – |
| CN1CCC2(CC1)NCC(=O)N2 | 4.24 | – |
| Cc1cc(C)c(S(=O)(=O)N2CCC3(CC2)N=C(c2ccc(Br)cc2)C(=O)N3)c(C)c1 | 5.01 | – |
| O=C1NC2(CCN(C(=O)c3ccccc3)CC2)N=C1c1ccc(Br)cc1 | 5.04 | – |
| CS(=O)(=O)N1CCC2(CC1)NCC(=O)N2 | 4.49 | – |
| O=C1NC2(CCN(S(=O)(=O)c3ccccc3)CC2)N=C1c1ccc(Br)cc1 | 5.03 | – |
| O=C1CNC2(CCNCC2)N1 | 4.49 | – |
| CC(C)(C)c1ccc(C2=NC3(CCN(S(C)(=O)=O)CC3)NC2=O)cc1 | 5.06 | – |
| Cc1ccc(S(=O)(=O)N2CCC3(CC2)N=C(c2ccc(Br)cc2)C(=O)N3)cc1C | 4.91 | – |

Now those with a higher pIC50 [1], led by results:

| pIC50 [1] | SMILES | other results |
| --- | --- | --- |
| 5.25 | O=C1NC2(CCN(S(=O)(=O)c3cccs3)CC2)N=C1c1ccc(Br)cc1 | – |
| 5.30 | CC(C)(C)c1ccc(S(=O)(=O)N2CCC3(CC2)N=C(c2ccc(Br)cc2)C(=O)N3)cc1 | – |
| 5.49 | Cc1ccc(C2=NC3(CCN(S(C)(=O)=O)CC3)NC2=O)cc1C | – |
| 5.35 | O=C1NC2(CCN(S(=O)(=O)c3ccccc3)CC2)N=C1c1ccc(F)cc1 | – |
| 5.31 | Cc1ccc(C2=NC3(CCN(S(C)(=O)=O)CC3)NC2=O)cc1 | – |
| 5.62 | CS(=O)(=O)N1CCC2(CC1)N=C(c1ccc(Br)cc1)C(=O)N2 | Activity (A549 [2]): Active; pIC50 (MDA-MB-231): 4.74; pIC50 [3]: 4.53; pIC50 (Aurora kinase A): 4.67; pIC50 [4]: 4.77; inhibition (A549 [5]): Dose-Dependent Effect; pIC50 [6]: 4.54; pIC50 [7]: 4.69; pIC50 (A549 [8]): 4.64 |

From ChEMBL document CHEMBL5257104, “Identification of a novel spirocyclic Nek2 inhibitor using high throughput virtual screening” (Bioorg Med Chem Lett, 2023)
